# Results from ChEMBL document CHEMBL4184143 (J Med Chem, 2017).
# Experiments:
# [1] = target: T1, Bromodomain-containing protein 3 (Homo sapiens, UniProt Q15059); assay: Binding affinity to human partial length BRD3 bromodomain 1/2 (P24 to P416 residues) expressed in bacterial expression system by BROMOscan assay
# Peregrin = Peregrin (Homo sapiens, UniProt P55201); assay: Binding affinity to human partial length BRPF1 (E627 to G740 residues) expressed in bacterial expression system by BROMOscan assay
# [2] = target: Bromodomain-containing protein 2 (Homo sapiens, UniProt P25440); assay: Binding affinity to human partial length BRD2 bromodomain 1 long isoform (72 to 205 residues) expressed in bacterial expression system by BROMOscan assay
# Protein polybromo-1 = Protein polybromo-1 (Homo sapiens, UniProt Q86U86); assay: Binding affinity to human partial length PBRM1 bromodomain 5 (S645 to D766 residues) expressed in bacterial expression system by BROMOscan assay
# [3] = target: T1, Bromodomain-containing protein 3; assay: Binding affinity to human partial length BRD3 bromodomain 2 (G306 to P416 residues) expressed in bacterial expression system by BROMOscan assay
# [4] = target: Bromodomain adjacent to zinc finger domain protein 2A (Homo sapiens, UniProt Q9UIF9); assay: Binding affinity to human partial length BAZ2A (M1792 to L1905 residues) expressed in bacterial expression system by BROMOscan assay
# Sequence of Bromodomain adjacent to zinc finger domain protein 2A (Q9UIF9 whole entry, the tested form may be a part): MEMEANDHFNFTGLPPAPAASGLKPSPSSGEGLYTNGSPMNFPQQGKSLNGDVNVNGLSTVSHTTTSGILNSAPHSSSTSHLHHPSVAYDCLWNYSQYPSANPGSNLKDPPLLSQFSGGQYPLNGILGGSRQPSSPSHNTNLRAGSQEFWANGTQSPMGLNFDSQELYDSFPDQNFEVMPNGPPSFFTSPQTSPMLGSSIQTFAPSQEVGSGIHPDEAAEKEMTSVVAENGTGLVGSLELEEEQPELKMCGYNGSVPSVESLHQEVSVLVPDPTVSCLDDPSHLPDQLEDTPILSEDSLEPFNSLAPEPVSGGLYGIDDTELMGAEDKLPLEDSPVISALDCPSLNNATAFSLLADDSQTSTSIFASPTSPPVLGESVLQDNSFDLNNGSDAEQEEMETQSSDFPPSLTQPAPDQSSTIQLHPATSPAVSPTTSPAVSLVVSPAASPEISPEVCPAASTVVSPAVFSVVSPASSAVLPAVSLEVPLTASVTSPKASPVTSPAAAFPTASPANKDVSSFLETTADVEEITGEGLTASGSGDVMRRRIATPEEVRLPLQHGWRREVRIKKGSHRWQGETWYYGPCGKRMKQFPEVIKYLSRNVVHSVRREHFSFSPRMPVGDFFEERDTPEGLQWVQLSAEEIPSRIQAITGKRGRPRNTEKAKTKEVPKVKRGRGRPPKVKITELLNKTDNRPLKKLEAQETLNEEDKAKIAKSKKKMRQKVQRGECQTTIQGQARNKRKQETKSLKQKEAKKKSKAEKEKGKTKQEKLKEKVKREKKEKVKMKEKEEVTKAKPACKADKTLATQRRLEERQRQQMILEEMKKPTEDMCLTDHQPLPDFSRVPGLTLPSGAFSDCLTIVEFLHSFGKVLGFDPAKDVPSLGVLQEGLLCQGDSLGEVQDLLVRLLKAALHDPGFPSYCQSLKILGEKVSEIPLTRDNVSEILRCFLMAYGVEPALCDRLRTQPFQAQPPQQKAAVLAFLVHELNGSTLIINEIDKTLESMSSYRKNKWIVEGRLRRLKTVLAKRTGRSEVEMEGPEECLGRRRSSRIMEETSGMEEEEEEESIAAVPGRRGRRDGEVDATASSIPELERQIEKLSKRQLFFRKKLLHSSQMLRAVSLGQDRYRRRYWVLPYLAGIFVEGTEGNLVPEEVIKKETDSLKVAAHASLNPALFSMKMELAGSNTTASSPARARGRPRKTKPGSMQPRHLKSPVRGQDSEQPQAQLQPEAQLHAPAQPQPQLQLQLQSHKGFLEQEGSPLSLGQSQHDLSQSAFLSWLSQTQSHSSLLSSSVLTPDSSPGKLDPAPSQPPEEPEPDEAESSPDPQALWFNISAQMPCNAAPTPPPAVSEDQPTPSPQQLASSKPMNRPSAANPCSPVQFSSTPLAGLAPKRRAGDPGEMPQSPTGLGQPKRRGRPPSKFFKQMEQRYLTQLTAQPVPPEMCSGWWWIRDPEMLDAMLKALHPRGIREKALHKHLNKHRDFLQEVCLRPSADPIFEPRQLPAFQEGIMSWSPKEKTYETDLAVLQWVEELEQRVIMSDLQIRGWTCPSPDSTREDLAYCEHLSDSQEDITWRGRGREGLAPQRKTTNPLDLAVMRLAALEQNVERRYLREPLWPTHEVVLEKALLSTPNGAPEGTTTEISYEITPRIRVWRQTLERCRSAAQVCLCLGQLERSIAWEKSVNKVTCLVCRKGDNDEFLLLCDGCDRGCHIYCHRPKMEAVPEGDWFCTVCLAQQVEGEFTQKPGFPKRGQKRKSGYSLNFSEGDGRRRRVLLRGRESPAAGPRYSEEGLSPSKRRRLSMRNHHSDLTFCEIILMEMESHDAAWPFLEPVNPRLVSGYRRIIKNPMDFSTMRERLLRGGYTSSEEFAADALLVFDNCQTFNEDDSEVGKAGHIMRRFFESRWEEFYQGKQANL
# [5] = Half life in CD1 mouse liver microsomes at 1 uM by LC/MS method; assay type: ADME, microsome
# [6] = target: T2, Bromodomain-containing protein 4 (Homo sapiens, UniProt O60885); assay: Binding affinity to human partial length BRD4 bromodomain 2 long isoform (K333 to E460 residues) expressed in bacterial expression system by BROMOscan assay
# [7] = target: Histone acetyltransferase KAT2A (Homo sapiens, UniProt Q92830); assay: Binding affinity to human partial length GCN5L2 (E726 to K837 residues) expressed in bacterial expression system by BROMOscan assay
# Sequence of Histone acetyltransferase KAT2A (Q92830 whole entry, the tested form may be a part): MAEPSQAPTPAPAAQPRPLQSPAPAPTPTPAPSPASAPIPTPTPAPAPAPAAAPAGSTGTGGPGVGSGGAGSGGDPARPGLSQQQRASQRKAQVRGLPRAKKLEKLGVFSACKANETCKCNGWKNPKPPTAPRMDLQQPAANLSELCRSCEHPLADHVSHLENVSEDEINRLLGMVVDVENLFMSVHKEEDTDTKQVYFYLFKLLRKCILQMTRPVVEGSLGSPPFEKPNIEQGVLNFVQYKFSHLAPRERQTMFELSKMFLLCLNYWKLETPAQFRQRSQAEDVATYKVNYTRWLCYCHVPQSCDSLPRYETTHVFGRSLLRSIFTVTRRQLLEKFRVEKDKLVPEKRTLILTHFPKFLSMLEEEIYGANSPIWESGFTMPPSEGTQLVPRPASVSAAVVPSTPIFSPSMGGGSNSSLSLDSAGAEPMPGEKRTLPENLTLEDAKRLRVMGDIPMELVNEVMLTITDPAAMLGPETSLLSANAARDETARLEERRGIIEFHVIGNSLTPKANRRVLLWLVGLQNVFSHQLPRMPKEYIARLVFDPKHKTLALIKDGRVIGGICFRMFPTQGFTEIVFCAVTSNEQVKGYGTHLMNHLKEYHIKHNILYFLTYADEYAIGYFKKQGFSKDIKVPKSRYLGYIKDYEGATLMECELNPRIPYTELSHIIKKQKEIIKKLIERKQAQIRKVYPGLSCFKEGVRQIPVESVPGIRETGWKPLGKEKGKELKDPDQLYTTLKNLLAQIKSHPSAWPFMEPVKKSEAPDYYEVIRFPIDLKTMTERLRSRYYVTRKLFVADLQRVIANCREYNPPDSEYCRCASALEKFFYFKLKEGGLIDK
# [8] = Oral bioavailability in Sprague-Dawley rat at 25 mg/kg by LC/MS method; assay type: ADME, organism-based; conditions: in vivo
# [9] = target: T2, Bromodomain-containing protein 4; assay: Inhibition of FAM-labeled ZBA248 binding to recombinant human N-terminal His6-tagged BRD4 bromodomain 2 (333 to 460 residues) expressed in Rosetta2 DE3 cells after 30 mins by Flourescence polarization assay; assay type: biochemical
# [10] = target: Bromodomain-containing protein 8 (Homo sapiens, UniProt Q9H0E9); assay: Binding affinity to human partial length BRD8 bromodomain 2 (D1095 to F1235 residues) expressed in mammalian expression system by BROMOscan assay
# Sequence of Bromodomain-containing protein 8 (Q9H0E9 whole entry, the tested form may be a part): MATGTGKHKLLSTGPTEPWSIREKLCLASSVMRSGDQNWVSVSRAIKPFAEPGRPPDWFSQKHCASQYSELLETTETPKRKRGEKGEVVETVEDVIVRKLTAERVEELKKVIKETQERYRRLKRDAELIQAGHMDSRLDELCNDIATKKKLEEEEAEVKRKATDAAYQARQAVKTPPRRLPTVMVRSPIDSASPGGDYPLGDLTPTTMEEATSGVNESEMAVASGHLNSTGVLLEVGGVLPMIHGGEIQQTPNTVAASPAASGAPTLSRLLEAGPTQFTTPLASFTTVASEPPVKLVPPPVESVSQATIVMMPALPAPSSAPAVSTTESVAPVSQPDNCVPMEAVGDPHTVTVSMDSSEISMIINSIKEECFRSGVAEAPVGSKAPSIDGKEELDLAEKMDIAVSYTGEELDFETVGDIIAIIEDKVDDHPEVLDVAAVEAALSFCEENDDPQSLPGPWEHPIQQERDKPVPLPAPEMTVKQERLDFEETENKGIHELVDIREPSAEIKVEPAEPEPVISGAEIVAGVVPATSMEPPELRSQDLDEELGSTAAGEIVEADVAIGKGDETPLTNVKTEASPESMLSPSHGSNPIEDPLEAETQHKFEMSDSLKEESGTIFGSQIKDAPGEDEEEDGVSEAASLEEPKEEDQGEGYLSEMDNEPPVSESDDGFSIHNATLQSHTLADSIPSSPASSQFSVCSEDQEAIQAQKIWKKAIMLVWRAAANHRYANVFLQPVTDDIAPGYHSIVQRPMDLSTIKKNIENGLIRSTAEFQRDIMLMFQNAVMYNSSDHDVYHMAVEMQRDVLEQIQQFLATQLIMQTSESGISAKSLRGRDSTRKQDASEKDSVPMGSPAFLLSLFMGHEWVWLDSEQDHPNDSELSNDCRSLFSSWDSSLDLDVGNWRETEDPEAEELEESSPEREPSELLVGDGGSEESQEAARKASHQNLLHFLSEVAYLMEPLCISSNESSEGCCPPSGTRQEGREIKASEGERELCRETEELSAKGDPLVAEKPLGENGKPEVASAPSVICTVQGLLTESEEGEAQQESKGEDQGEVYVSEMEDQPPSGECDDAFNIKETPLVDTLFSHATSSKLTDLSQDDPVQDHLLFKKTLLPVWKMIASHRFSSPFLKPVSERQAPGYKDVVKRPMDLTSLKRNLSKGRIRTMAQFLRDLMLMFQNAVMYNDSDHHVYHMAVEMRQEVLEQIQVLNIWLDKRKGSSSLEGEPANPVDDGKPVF
# HBL-100 = assay: Cytotoxicity against human HBL100 cells assessed as cell growth inhibition after 4 days by WST-8 assay; assay type: functional, cell-based; conditions: HBL-100, 96 h
# In short: (§1)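 Breast cancer cells were seeded at 3,000 cells/well, treated with serially diluted compound in medium and cultured for 4 days. Growth was read by WST-8 (10% v/v final, 1–3 h) at 450 nm. Readings were normalized to DMSO-treated cells, and IC50 was obtained by nonlinear regression.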
# [11] = Aqueous solubility of the compound in 5% DMSO/10% cremophor/85% saline; assay type: physicochemical; conditions: buffer
# [12] = target: ATPase family AAA domain-containing protein 2 (Homo sapiens, UniProt Q6PL18); assay: Binding affinity to human partial length ATAD2A (Q981 to R1108 residues) expressed in bacterial expression system by BROMOscan assay
# [13] = target: Histone acetyltransferase p300 (Homo sapiens, UniProt Q09472); assay: Binding affinity to human partial length EP300 (A1040 to G1161 residues) expressed in bacterial expression system by BROMOscan assay
# [14] = Half life in Sprague-Dawley rat at 25 mg/kg, po by LC/MS method; assay type: ADME, organism-based; conditions: in vivo
# In short: (§2)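 Sprague Dawley rats were dosed iv at 5 mg/kg or orally at 25 mg/kg, with compound dissolved in 20% (v/v) PCP/70% (v/v) PBS vehicle. Blood was drawn by catheter at 0, 5, 15, 30 min and 1, 2, 4, 6, 8, 24 h and spun to plasma, which was stored at −80 °C. Plasma drug was quantified by a validated LC–MS/MS method, and parameters were derived noncompartmentally.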
# [15] = Volume of distribution at steady state in Sprague-Dawley rat at 5 mg/kg, iv by LC/MS method; assay type: ADME, organism-based; conditions: in vivo, read-out: Vdss
# Mus musculus = assay: Toxicity in SCID mouse implanted with human MV4-11 cells at 50 mg/kg, po qd measured 2 to 3 times weekly during treatment and once weekly post dose; assay type: organism-based; conditions: in vivo
# In short: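 At ~100 mm3, mice were randomized to treatment or vehicle control. Tumors were measured by electronic calipers. Animals were checked daily for signs of toxicity and weighed 2–3 times weekly on treatment, then at least weekly afterwards.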
# [16] = Cmax in Sprague-Dawley rat at 25 mg/kg, po by LC/MS method; assay type: ADME, organism-based; set-up: dose 25 mg/kg, route oral; conditions: in vivo; in short: as §2
# [17] = AUC (0 to t) in Sprague-Dawley rat at 25 mg/kg, po by LC/MS method; assay type: ADME, organism-based; conditions: in vivo; in short: as §2
# [18] = target: T3, Bromodomain testis-specific protein (Homo sapiens, UniProt Q58F21); assay: Binding affinity to human partial length BRDT bromodomain 2 isoform b (K250 to E382 residues) expressed in bacterial expression system by BROMOscan assay
# [19] = target: ATPase family AAA domain-containing protein 2B (Homo sapiens, UniProt Q9ULI0); assay: Binding affinity to human partial length ATAD2B (Q955 to R1082 residues) expressed in bacterial expression system by BROMOscan assay
# [20] = Clearance in Sprague-Dawley rat at 5 mg/kg, iv by LC/MS method; assay type: ADME, organism-based; conditions: in vivo
# [21] = target: T1, Bromodomain-containing protein 3; assay: Binding affinity to human partial length BRD3 bromodomain 1 (P24 to E144 residues) expressed in bacterial expression system by BROMOscan assay
# SUM-159-PT = assay: Cytotoxicity against human SUM159PT cells assessed as cell growth inhibition after 4 days by WST-8 assay; assay type: functional, cell-based; conditions: 96 h; in short: as §1
# [22] = target: Histone acetyltransferase KAT2B (Homo sapiens, UniProt Q92831); assay: Binding affinity to human partial length PCAF (G715 to D831 residues) expressed in bacterial expression system by BROMOscan assay
# [23] = target: Bromodomain and PHD finger-containing protein 3 (Homo sapiens, UniProt Q9ULD4); assay: Binding affinity to human partial length BRPF3 (E588 to G701 residues) expressed in bacterial expression system by BROMOscan assay
# [24] = target: Bromodomain and WD repeat-containing protein 1 (Homo sapiens, UniProt Q9NSI6); assay: Binding affinity to human partial length WDR9 bromodomain 2 (A1310 to E1430 residues) expressed in bacterial expression system by BROMOscan assay
# [25] = Half life in Sprague-Dawley rat liver microsomes at 1 uM by LC/MS method; assay type: ADME, microsome
# [26] = target: T3, Bromodomain testis-specific protein; assay: Binding affinity to human partial length BRDT bromodomain 1 isoform b (N21 to E137 residues) expressed in bacterial expression system by BROMOscan assay
# [27] = target: SWI/SNF-related matrix-associated actin-dependent regulator of chromatin subfamily A member 2 (Homo sapiens, UniProt P51531); assay: Binding affinity to human partial length SMARCA2 (S1377 to Q1486 residues) expressed in bacterial expression system by BROMOscan assay
# T1 sequence (Q15059 whole entry, the tested form may be a part): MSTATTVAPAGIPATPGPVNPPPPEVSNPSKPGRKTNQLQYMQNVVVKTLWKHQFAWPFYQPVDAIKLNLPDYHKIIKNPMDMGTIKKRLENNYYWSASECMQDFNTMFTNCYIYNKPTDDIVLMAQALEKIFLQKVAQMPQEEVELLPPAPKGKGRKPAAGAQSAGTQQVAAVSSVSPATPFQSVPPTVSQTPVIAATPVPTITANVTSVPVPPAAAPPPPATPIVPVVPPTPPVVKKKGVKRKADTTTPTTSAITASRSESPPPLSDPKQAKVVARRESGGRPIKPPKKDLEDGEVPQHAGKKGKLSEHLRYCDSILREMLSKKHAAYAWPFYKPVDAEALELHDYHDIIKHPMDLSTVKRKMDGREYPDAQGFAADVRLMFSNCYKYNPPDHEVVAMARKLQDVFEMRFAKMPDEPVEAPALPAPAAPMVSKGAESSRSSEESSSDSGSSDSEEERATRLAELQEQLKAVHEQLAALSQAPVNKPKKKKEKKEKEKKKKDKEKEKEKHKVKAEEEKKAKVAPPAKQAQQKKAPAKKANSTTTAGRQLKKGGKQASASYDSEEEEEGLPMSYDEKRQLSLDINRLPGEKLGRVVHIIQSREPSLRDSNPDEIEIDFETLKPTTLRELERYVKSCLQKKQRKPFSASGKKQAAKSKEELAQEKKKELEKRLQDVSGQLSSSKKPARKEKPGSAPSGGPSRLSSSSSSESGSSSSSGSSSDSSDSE
structure (smiles),measurement,setting,value
COc1cc2c(cc1-c1c(C)noc1C)[nH]c1nc(C)nc(-c3ccnc4ccccc34)c12,Kd,[1],0.73 nM
same,Kd,Peregrin,> 4000 nM
same,Kd,[2],4.5 nM
same,Kd,Protein polybromo-1,> 4000 nM
same,Kd,[3],0.69 nM
same,Kd,[4],> 4000 nM
same,t1/2,[5],> 1 h
same,Kd,[6],2 nM
same,Kd,[7],> 4000 nM
same,bioavailability,[8],93%
same,IC50,[9],7.2 nM
same,Ki,[9],1.4 nM
same,Kd,[10],> 4000 nM
same,IC50,HBL-100,> 2000 nM
same,solubility,[11],Soluble
same,Kd,[12],> 4000 nM
same,Kd,[13],550 nM
same,half-life,[14],2.9 h
same,Vd,[15],2 L/kg
same,Activity,Mus musculus,Non-Toxic
same,Cmax,[16],7330 ng/mL
same,AUC(0-t),[17],29500 ng·h/mL
same,Kd,[18],5.5 nM
same,Kd,[19],> 4000 nM
same,clearance,[20],13.2 mL/min/kg
same,Kd,[21],2 nM
same,IC50,SUM-159-PT,> 2000 nM
same,Kd,[22],> 4000 nM
same,Kd,[23],> 4000 nM
same,Kd,[24],> 4000 nM
same,t1/2,[25],> 1 h
same,Kd,[26],15 nM
same,Kd,[27],> 4000 nM
